Experimental data reported in ChEMBL document CHEMBL2203153, “Synthesis of novel azo-resveratrol, azo-oxyresveratrol and their derivatives as potent tyrosinase inhibitors” (Bioorg Med Chem Lett, 2012).

Legend:
[1] = target: T1, Tyrosinase (Agaricus bisporus) (UniProt O42713); assay: Inhibition of mushroom tyrosinase using L-tyrosine as substrate at 50 uM after 30 mins by spectrophotometric analysis
T1 sequence (whole entry): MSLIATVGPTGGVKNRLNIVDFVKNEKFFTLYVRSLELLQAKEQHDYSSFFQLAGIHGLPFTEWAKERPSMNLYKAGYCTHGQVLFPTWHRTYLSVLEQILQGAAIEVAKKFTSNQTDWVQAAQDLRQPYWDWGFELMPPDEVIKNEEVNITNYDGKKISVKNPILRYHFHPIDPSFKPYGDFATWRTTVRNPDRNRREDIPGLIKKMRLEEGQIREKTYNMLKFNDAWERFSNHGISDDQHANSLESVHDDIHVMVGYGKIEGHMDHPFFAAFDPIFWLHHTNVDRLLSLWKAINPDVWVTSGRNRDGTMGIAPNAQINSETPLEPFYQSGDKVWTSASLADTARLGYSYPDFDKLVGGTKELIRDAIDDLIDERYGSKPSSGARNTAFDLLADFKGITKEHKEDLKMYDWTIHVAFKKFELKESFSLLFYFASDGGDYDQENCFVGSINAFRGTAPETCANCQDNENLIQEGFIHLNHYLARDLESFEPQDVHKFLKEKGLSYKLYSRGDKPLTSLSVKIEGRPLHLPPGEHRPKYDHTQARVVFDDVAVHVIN
How it was run: (§1)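 Mushroom tyrosinase (1000 units) was added to a mixture of 1 mM L-tyrosine and 50 mM phosphate buffer, pH 6.5, with test compound at the stated concentration. After 30 min at 25 °C, dopachrome formation was measured spectrophotometrically at OD492 and expressed as percent inhibition. Values are means ± S.E. of three experiments.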

[2] = target: T1, Tyrosinase (Agaricus bisporus); assay: Inhibition of mushroom tyrosinase using L-tyrosine as substrate at 5 uM after 30 mins by spectrophotometric analysis; how it was run: as §1
Tyrosinase = target: T2, Tyrosinase (Agaricus bisporus, UniProt O42713); assay: (§2) Inhibition of mushroom tyrosinase using L-tyrosine as substrate after 30 mins by spectrophotometric analysis
T2 sequence (O42713 whole entry): T1 sequence (whole entry)
How it was run: (§3)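 Mushroom tyrosinase (1000 units) was added to assay mixture containing 1 mM L-tyrosine in 50 mM phosphate buffer, pH 6.5. Incubation ran 30 min at 25 °C, and dopachrome was read at 492 nm. Dose-dependent inhibition was run in triplicate at three doses. IC50 was taken from the inhibitor concentration versus product formation curve.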

[3] = target: T1, Tyrosinase (Agaricus bisporus); assay: as §2; how it was run: as §3
[4] = target: T1, Tyrosinase (Agaricus bisporus); assay: Inhibition of mushroom tyrosinase using L-tyrosine as substrate at 20 uM after 30 mins by spectrophotometric analysis; how it was run: as §1
[5] = target: T1, Tyrosinase (Agaricus bisporus); assay: Inhibition of mushroom tyrosinase using L-tyrosine as substrate at 80 uM after 30 mins by spectrophotometric analysis; how it was run: as §1
[6] = target: T1, Tyrosinase (Agaricus bisporus); assay: Inhibition of mushroom tyrosinase using L-tyrosine as substrate at 30 uM after 30 mins by spectrophotometric analysis; how it was run: as §1
[7] = target: T1, Tyrosinase (Agaricus bisporus); assay: Inhibition of mushroom tyrosinase using L-tyrosine as substrate at 15 uM after 30 mins by spectrophotometric analysis; how it was run: as §1
[8] = target: T1, Tyrosinase (Agaricus bisporus); assay: Inhibition of mushroom tyrosinase using L-tyrosine as substrate at 0.5 uM after 30 mins by spectrophotometric analysis
How it was run: (§4)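 Mushroom tyrosinase (20 µL of 1000 units aqueous solution) in a 200 µL mixture with 1 mM L-tyrosine in 50 mM phosphate buffer, pH 6.5. Incubated 30 min at 25 °C; dopachrome read at 492 nm. Percent inhibition was measured at three doses per compound, in triplicate, to build dose–response curves.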

[9] = target: T1, Tyrosinase (Agaricus bisporus); assay: Inhibition of mushroom tyrosinase using L-tyrosine as substrate at 1 uM after 30 mins by spectrophotometric analysis; how it was run: as §4
[10] = target: T1, Tyrosinase (Agaricus bisporus); assay: Inhibition of mushroom tyrosinase using L-tyrosine as substrate at 10 uM after 30 mins by spectrophotometric analysis; how it was run: as §4

Row | Compound | inhibition [1] [%] | IC50 (Tyrosinase) [µM] | inhibition [3] | other results
1 | COc1ccc(OC)c(/N=N/c2ccc(O)c(OC)c2)c1 | 0.44 | – | – | –
2 | COc1cc(/N=N/c2ccc(O)c(OC)c2)cc(OC)c1 | 1.03 | – | – | –
3 | COc1cc(/N=N/c2ccc(O)cc2)cc(OC)c1 | 56.2 | 50.2 | Dose-dependent effect | inhibition [2]: 8.4%; inhibition [4]: 46%; inhibition [5]: 61.4%
4 | COc1ccc(OC)c(/N=N/c2ccc(O)cc2O)c1 | 27.8 | – | – | –
5 | Oc1ccc(/N=N/c2cc(O)cc(O)c2)cc1 | 72.8 | 36.3 | Dose-dependent effect | inhibition [6]: 44.3%; inhibition [7]: 7.6%
6 | COc1ccc(/N=N/c2cc(OC)ccc2OC)c(O)c1 | 6.38 | – | – | –
7 | COc1cc(/N=N/c2ccc(O)cc2OC)cc(OC)c1 | 8.9 | – | – | –
8 | Oc1cc(O)cc(/N=N/c2ccc(O)cc2O)c1 | 41.5 | – | – | –
9 | Oc1ccc(/C=C/c2cc(O)cc(O)c2)cc1 [RESVERATROL] | – | 26.6 | Dose-dependent effect | inhibition [2]: 27.1%; inhibition [8]: 13.7%; inhibition [6]: 47.8%; inhibition [9]: 16.3%; inhibition [4]: 47.3%; inhibition [10]: 38%
10 | COc1cc(/N=N/c2ccc(O)cc2O)cc(OC)c1 | 48.5 | – | – | –
